Laboratory results: ChEMBL document CHEMBL1154082, “Inhibition of human vascular NADPH oxidase by apocynin derived oligophenols” (Bioorg Med Chem, 2009)
Calls of active or inactive are those of the source. The calls are words filed in the database; no cut-off is given here.

What was measured:
[1] = (§1) Inhibition of NADPH oxidase in human HUVEC assessed as inhibition of superoxide anion generation by cytochrome-C reduction assay
How it was run: (§2)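 HUVEC (10^5 cells/mL) in phenol red-free DMEM, 10 min at 37°C. LDL (100 μg/mL) activates oxidase. Compound 0–1000 μM with NADPH 100 μM and cytochrome c 250 μM, ±SOD 200 μg/mL, 30 min at room temperature. A550 read. Superoxide taken from the SOD-inhibitable difference using ε 18.7 cm−1mM−1; triplicate.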

Homo sapiens [2] = organism: Homo sapiens; assay: as §1; how it was run: as §2
Homo sapiens [3] = organism: Homo sapiens; assay: Inhibition of NADPH oxidase in human HUVEC assessed as inhibition of superoxide anion generation by DHE staining confocal microscopy
How it was run: (§3)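 HUVEC in phenol red-free DMEM exposed to compound 0–1 mM for 2 h, washed twice in PBS, resuspended in fresh DMEM. NADPH oxidase activated with PMA (1 μM) for 30 min, then DHE (3 μM) for 30 min, then NADPH (100 μM); kept in dark. Oxyethidium red fluorescence imaged by confocal microscopy, qualitative.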

[4] = Inhibition of p47phox/p22phox interaction by ELISA
Homo sapiens [5] = organism: Homo sapiens; assay: Inhibition of NADPH oxidase in human HUVEC assessed as inhibition of superoxide anion generation up to 1 mM by DHE staining confocal microscopy; how it was run: as §3

Question: For `COC1=CC(C(C)=O)=C/C(=C2\C(=O)C(OC)=C(c3cc(C(C)=O)cc(OC)c3O)C(C(C)=O)=C2O)C1=O`, which IC50 [1] is on record?
Answer: Its IC50 is 0.03 µM.

Question: What about the logIC50 (Homo sapiens [2]) of the same compound?
Answer: The logIC50 was -1.51.

Question: What about the Activity (Homo sapiens [3]) of the same compound?
Answer: Its Activity is “Active”.

Question: And the IC50 [4]?
Answer: The IC50 was 1.6 µM.

Question: And the logIC50 [4]?
Answer: The logIC50 was 0.2.

Question: What does the source list for `COc1cc(C(C)=O)ccc1O` [APOCYNIN]?
Answer: IC50 [1]: 1090 µM; logIC50 (Homo sapiens [2]): 3.04; Activity (Homo sapiens [5]): inactive; IC50 [4]: 61000 µM; logIC50 [4]: 4.78
